Test results reported in paper PMC4203514 (Autophagy, 2014).
Entries after “also recorded” stand apart in the source; their conditions may differ. Like-named read-outs stand apart in the source and are kept apart here.

Key:
[1] = system: patients with rheumatoid arthritis; settings: 1200 mg/d HCQ (600 mg twice daily), after 6 wk; cited from earlier work
[2] = system: peripheral blood mononuclear cells; assay: Autophagic vacuole; type: in vivo, human; settings: after 2 wk run-in of HCQ; baseline 2.19
glioma = settings: cited from earlier work
[3] = Population pharmacokinetics of HCQ in whole blood; type: in vivo, human; settings: for Vd/F: human, oral, Vc/F, apparent central volume of distribution
Outline: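 Whole blood was sampled in sodium heparin pre-dose and at 2, 4, 8 and 12 wk and 6 mo, then stored at −70 °C. Samples were assayed in duplicate by HPLC-MS/MS with a deuterated internal standard against a 1/x-weighted linear curve (1–5000 ng/mL; LLOQ 1.0 ng/mL). One- and two-compartment first-order models were fitted by nonlinear mixed-effects (Lindstrom-Bates) with log-normal inter-individual variability. Precision came from 1000 bootstrap runs, and individual parameters were used for profile simulations.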

[4] = system: patients with advanced solid tumors; assay: Treatment-related adverse events by grade; type: in vivo, human
Outline: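 Patients who took at least one dose of the oral test compound, given with a dose-intense oral alkylating agent, were evaluable for toxicity. Adverse events were graded by NCI Common Toxicity Criteria v3.0, and haematological toxicities were attributed to the alkylating agent. Complete blood counts were done weekly for the first 6 wk and biweekly thereafter. Treatment ran in 28 d cycles.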

[5] = system: patients with advanced solid tumors; type: in vivo, human
Outline: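 Open-label single-institution 3 + 3 escalation of the oral test compound only, starting at 200 mg daily, split twice daily about 12 h apart above 200 mg, up to 1200 mg. A 14 d monotherapy run-in preceded an oral alkylating agent at 150 mg/m2 daily for 7 of 14 d, in 28 d cycles. DLT was any at least possibly related grade ≥ 3 event in the first 6 wk. MTD was ≤ 1/6 patients with DLT.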

[6] = system: peripheral blood mononuclear cells; assay: PK-PD CART analysis of HCQ peak concentration versus AV accumulation in PBMC; type: in vivo, human
Outline: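 Exploratory classification and regression trees analysis used 26 patients with complete PK and PD data. The target was change in PBMC AV count from baseline to 2 wk. Predictors were Cmin, Cmax and AUC, taken from model-simulated individual blood profiles. The PK-PD relationship was also examined after 4 wk of combined therapy. The Cmax threshold was tested by Kruskal-Wallis (medians) and Kolmogorov-Smirnov two-sample tests.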

[7] = population PK, 1000 bootstrap runs
[8] = population PK, whole blood, 35 patients
[9] = all patients (37 evaluable for toxicities)

## CCN(CCO)CCCC(C)Nc1ccnc2cc(Cl)ccc12 (centres unmarked) [HCQ, hydroxychloroquine]
[1]
  Dose-limiting toxicity as a single agent: dose-limiting nausea
[2]
  Mean AV count per cell in PBMC: 2.45
glioma; HCQ 800 mg with TMZ 75 mg/m^2 daily and brain radiation
  Myelosuppression: all experienced grade 4 myelosuppression
glioma; combined with TMZ 75 mg/m^2 daily for 6 wk with concomitant brain radiation
  Maximal tolerated dose of HCQ: 600 mg daily
[3]; whole blood, bootstrap estimate, population PK, 1000 bootstrap runs
  Vd/F: 500 L
[3]; whole blood, model estimate, population PK, 35 patients
  Vd/F: 486 L
[3]; [7]
  Cl/F, apparent oral clearance, bootstrap estimate: 10.085 L/h
  Ka, absorption rate constant, bootstrap estimate: 0.999 h⁻¹
  Vp/F, apparent peripheral volume of distribution, bootstrap estimate: 1400.415 L
[3]; [8]
  Cl/F, apparent oral clearance, model estimate: 9.975 L/h
  Ka, absorption rate constant, model estimate: 0.998 h⁻¹
  Vp/F, apparent peripheral volume of distribution, model estimate: 1406.52 L
[3]; simulated for individual patients with final PK model, (16 d)
  Time to steady-state HCQ blood concentration, on average: 400 h
[4]; All patients, HCQ with TMZ
  Abdominal fullness G1/G2: 2 (6) No. (%)
  Abdominal pain G1/G2: 2 (6) No. (%)
  Anemia G1/G2: 1 (3) No. (%)
  Anemia G3/G4: 1 (3) No. (%)
  Anorexia G1/G2: 13 (35) No. (%)
  Bradycardia G1/G2: 2 (6) No. (%)
  Constipation G1/G2: 8 (22) No. (%)
  Diarrhea G1/G2: 9 (24) No. (%)
  Dizziness G1/G2: 2 (6) No. (%)
  Dyspepsia G1/G2: 2 (6) No. (%)
  Headaches G1/G2: 3 (8) No. (%)
  Hypotension G1/G2: 3 (8) No. (%)
  Leukopenia G3/G4: 1 (3) No. (%)
  Lymphopenia G1/G2: 5 (14) No. (%)
  Lymphopenia G3/G4: 5 No. (%)
  Myalgias G1/G2: 2 (6) No. (%)
  Nausea G1/G2: 24 (65) No. (%)
  Nausea G3/G4: 1 (3) No. (%)
  Neutropenia G3/G4: 2 (6) No. (%)
  Pruritus G1/G2: 4 (12) No. (%)
  Rash G1/G2: 3 (8) No. (%)
  Rash G3/G4: 1 (3) No. (%)
  Taste change G1/G2: 2 (6) No. (%)
  Thrombocytopenia G1/G2: 5 (14) No. (%)
  Thrombocytopenia G3/G4: 2 (6) No. (%)
  Vomiting G3/G4: 1 (3) No. (%)
[4]; HCQ 200 mg (n = 3) with TMZ
  Abdominal fullness G1/G2: 1 (33) No. (%)
  Anorexia G1/G2: 1 (33) No. (%)
  Constipation G1/G2: 1 (33) No. (%)
  Fatigue G1/G2: 1 (33) No. (%)
  Lymphopenia G1/G2: 1 (33) No. (%)
  Lymphopenia G3/G4: 1 (33) No. (%)
  Nausea G1/G2: 1 (33) No. (%)
  Vomiting G1/G2: 1 (33) No. (%)
[4]; HCQ 400 mg (n = 4) with TMZ
  Abdominal fullness G1/G2: 1 (25) No. (%)
  Anorexia G1/G2: 1 (25) No. (%)
  Diarrhea G1/G2: 1 (25) No. (%)
  Fatigue G1/G2: 2 (50) No. (%)
  Hypotension G1/G2: 1 (25) No. (%)
  Lymphopenia G3/G4: 2 (50) No. (%)
  Myalgias G1/G2: 1 (25) No. (%)
  Nausea G1/G2: 4 (100) No. (%)
  Thrombocytopenia G1/G2: 1 (25) No. (%)
  Vomiting G1/G2: 3 (75) No. (%)
[4]; HCQ 800 mg (n = 15) with TMZ
  Anorexia G1/G2: 5 (33) No. (%)
  Constipation G1/G2: 4 (27) No. (%)
  Diarrhea G1/G2: 2 (13) No. (%)
  Dyspepsia G1/G2: 1 (7) No. (%)
  Fatigue G1/G2: 7 (47) No. (%)
  Headaches G1/G2: 2 (13) No. (%)
  Leukopenia G3/G4: 1 (7) No. (%)
  Lymphopenia G1/G2: 3 (20) No. (%)
  Lymphopenia G3/G4: 1 (7) No. (%)
  Myalgias G1/G2: 1 (7) No. (%)
  Nausea G1/G2: 6 (40) No. (%)
  Neutropenia G3/G4: 2 (13) No. (%)
  Pruritus G1/G2: 1 (7) No. (%)
  Rash G1/G2: 2 (13) No. (%)
  Taste change G1/G2: 1 (7) No. (%)
  Thrombocytopenia G3/G4: 2 (13) No. (%)
  Vomiting G1/G2: 3 (20) No. (%)
[4]; HCQ 1000 mg (n = 7) with TMZ
  Abdominal pain G1/G2: 2 (29) No. (%)
  Anemia G3/G4: 1 (14) No. (%)
  Anorexia G1/G2: 1 (14) No. (%)
  Constipation G1/G2: 1 (14) No. (%)
  Diarrhea G1/G2: 3 (43) No. (%)
  Dizziness G1/G2: 1 (14) No. (%)
  Fatigue G1/G2: 5 (71) No. (%)
  Headaches G1/G2: 1 (14) No. (%)
  Lymphopenia G1/G2: 1 (14) No. (%)
  Nausea G1/G2: 5 (71) No. (%)
  Pruritus G1/G2: 1 (14) No. (%)
  Rash G3/G4: 1 (14) No. (%)
  Taste change G1/G2: 1 (14) No. (%)
  Thrombocytopenia G1/G2: 2 (29) No. (%)
  Vomiting G1/G2: 2 (29) No. (%)
[4]; HCQ 1200 mg (n = 8) with TMZ
  Anemia G1/G2: 1 (13) No. (%)
  Anorexia G1/G2: 3 (38) No. (%)
  Bradycardia G1/G2: 1 (13) No. (%)
  Constipation G1/G2: 2 (25) No. (%)
  Diarrhea G1/G2: 2 (25) No. (%)
  Fatigue G1/G2: 7 (88) No. (%)
  Hypotension G1/G2: 1 (13) No. (%)
  Lymphopenia G3/G4: 1 (13) No. (%)
  Nausea G1/G2: 4 (50) No. (%)
  Nausea G3/G4: 1 (13) No. (%)
  Rash G1/G2: 1 (13) No. (%)
  Thrombocytopenia G1/G2: 1 (13) No. (%)
  Vomiting G1/G2: 2 (25) No. (%)
  Vomiting G3/G4: 1 (13) No. (%)
[4]; [9]
  ≥ grade 1 treatment-related anorexia: 35%
  ≥ grade 1 treatment-related constipation: 22%
  ≥ grade 1 treatment-related diarrhea: 24%
  ≥ grade 1 treatment-related fatigue: 97%
  ≥ grade 1 treatment-related nausea: 65%
[5]; HCQ up to 1200 mg/d combined with dose-intense TMZ 150 mg/m^2 daily for 7/14 d
  Maximum tolerated dose (MTD): No maximal tolerated dose; also recorded: not reached
[5]; combined with dose-intense TMZ, dose level 5
  Recommended phase II dose (RPTD): 600 mg twice daily
[5]; dose level 1 (HCQ 200 mg/day), three patients
  Dose-limiting toxicity: no dose-limiting toxicity (DLT) was observed
[5]; dose level 2 (HCQ 400 mg/day)
  Dose-limiting toxicity: no DLT observed
[5]; dose level 3 (HCQ 400 mg twice daily), patient on sotalol, within 8 d, attributed to dehydration and not to the study drug
  Serious adverse event: third-degree heart block
[5]; dose level 4 (HCQ 1000 mg/day), none in 3 additional patients
  Dose-limiting toxicity: one grade 3 rash
[5]; dose level 5 (HCQ 1200 mg/d), first cycle, none in expanded cohort
  Dose-limiting toxicity: one patient experienced grade 3 nausea and vomiting
[6]; after 2 wk of single agent HCQ, 26 patients
  Threshold HCQ Cmax that correlated with AV accumulation (CART): 1554 ng/mL
[6]; baseline to 4 wk of combined therapy (TMZ + HCQ), 21 patients
  Threshold HCQ Cmax for AV change (CART): 856 ng/mL
[6]; patients with Cmax above 1554 ng/mL (n = 18), IQR -0.45, 1.37
  Median AV change from baseline to 2 wk: 0.89
[6]; patients with Cmax below 1554 ng/mL (n = 8), IQR −1.35, 0.03
  Median AV change from baseline to 2 wk: −0.21
